Test results from ChEMBL document CHEMBL1156822, “Isosorbide-2-benzyl carbamate-5-salicylate, a peripheral anionic site binding subnanomolar selective butyrylcholinesterase inhibitor” (J Med Chem, 2010).

What was measured:
[1] = Selectivity for human BuChe over electric eel AChE type 6S
[2] = target: Acetylcholinesterase (Electrophorus electricus) (UniProt O42275); assay: Inhibition of electric eel AChE type 6S at 100 uM
In short: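 Electric eel AChE (type VI-S) in pH 8.0 phosphate buffer was preincubated for 30 min at 37 °C with test compound added from a 2 mmol MeCN stock. Ellman read-out followed, with final DTNB 0.3 mmol and acetylthiocholine 0.5 mmol.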

[3] = species: Homo sapiens; assay: Inhibition of human BuChE Y332A mutant assessed as dissociation constant for Michaelis complex formation by enzyme kinetic study
In short: (§1)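 Wild-type human BuChE (lyophilised, dissolved in pH 8.0 phosphate buffer) or recombinant mutants. Final concentrations: enzyme 0.05 U mL^-1, DTNB 0.3 mmol, butyrylthiocholine 0.5 mmol. Inhibitor at various concentrations was mixed with enzyme at time 0. Aliquots taken at successive times were read at 412 nm over 30 s, in at least two wells each. k_obs came from a first-order fit, and K_c from a nonlinear fit of k_obs against inhibitor concentration.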

[4] = Inhibition of human BuChE D70G mutant assessed as dissociation constant for Michaelis complex formation by enzyme kinetic study; in short: as §1
[5] = target: T1, Cholinesterase (Homo sapiens, UniProt P06276); assay: Inhibition of BuChE in human liver microsomes assessed as dissociation constant for Michaelis complex formation by enzyme kinetic study; settings: Microsome
[6] = species: Homo sapiens; assay: Inhibition of human BuChE D70G/Y332A mutant assessed as dissociation constant for Michaelis complex formation by enzyme kinetic study; in short: as §1
[7] = target: T1, Cholinesterase; assay: Inhibition of BuChE in human liver microsomes
[8] = test system: Plasma; assay: Metabolic stability in 33% human plasma assessed as compound hydrolysis after 1 hr by HPLC; assay type: ADME, cell-free
In short: (§2)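 The ester (1 × 10^-4 M) was incubated in human plasma solution (33-50%), mouse plasma (33%) or mouse liver homogenate. Remaining intact ester was measured by HPLC as a function of time over 1 h.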

[9] = species: Homo sapiens; assay: Selectivity for human BuChe over human CES2
[10] = test system: Liver; assay: Metabolic stability in 33% mouse liver homogenate assessed as compound hydrolysis after 1 hr by HPLC; assay type: ADME, tissue-based; settings: tissue homogenate; in short: as §2
[11] = target: T2, Cocaine esterase (Homo sapiens, UniProt O00748); assay: Inhibition of human CES2-mediated pNPA substrate turnover
T2 sequence (O00748 whole entry): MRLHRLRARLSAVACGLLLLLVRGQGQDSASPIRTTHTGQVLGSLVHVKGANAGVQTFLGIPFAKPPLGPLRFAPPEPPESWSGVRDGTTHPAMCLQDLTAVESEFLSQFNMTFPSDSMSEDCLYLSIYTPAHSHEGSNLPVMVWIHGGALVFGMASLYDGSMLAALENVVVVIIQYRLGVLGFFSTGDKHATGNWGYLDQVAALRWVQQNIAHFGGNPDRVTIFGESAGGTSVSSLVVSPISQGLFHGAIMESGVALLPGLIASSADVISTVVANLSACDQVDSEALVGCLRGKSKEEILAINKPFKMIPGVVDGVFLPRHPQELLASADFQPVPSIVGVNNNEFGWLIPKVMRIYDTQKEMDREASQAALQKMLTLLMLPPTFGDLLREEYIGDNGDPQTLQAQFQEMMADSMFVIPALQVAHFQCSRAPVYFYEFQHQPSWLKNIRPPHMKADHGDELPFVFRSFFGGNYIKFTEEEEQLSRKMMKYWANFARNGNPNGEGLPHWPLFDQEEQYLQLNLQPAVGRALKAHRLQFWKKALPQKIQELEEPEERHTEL
In short: (§3)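 Source: pooled human liver microsomes (CES1) or human intestinal microsomes (CES2). The microsomes were preincubated with inhibitor at 50 nM-200 μM in 50 mM Tris-HCl pH 7.4 for 30 min at 37 °C. Substrate was pNPA at 3 mM final. p-Nitrophenol release was read at 405 nm. Rates were corrected for spontaneous-hydrolysis blanks, with four independent measurements per concentration. IC50 came from nonlinear sigmoidal curve fit.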

[12] = target: Acetylcholinesterase (Homo sapiens) (UniProt P22303); assay: Inhibition of human erythrocyte AChE at 100 uM
[13] = test system: Plasma; assay: Metabolic stability in 33% mouse plasma assessed as compound hydrolysis after 1 hr by HPLC; assay type: ADME, cell-free; in short: as §2
[14] = target: T3, Liver carboxylesterase 1 (Homo sapiens, UniProt P23141); assay: Inhibition of human CES1-mediated pNPA substrate turnover; in short: as §3
T3 sequence (P23141 whole entry): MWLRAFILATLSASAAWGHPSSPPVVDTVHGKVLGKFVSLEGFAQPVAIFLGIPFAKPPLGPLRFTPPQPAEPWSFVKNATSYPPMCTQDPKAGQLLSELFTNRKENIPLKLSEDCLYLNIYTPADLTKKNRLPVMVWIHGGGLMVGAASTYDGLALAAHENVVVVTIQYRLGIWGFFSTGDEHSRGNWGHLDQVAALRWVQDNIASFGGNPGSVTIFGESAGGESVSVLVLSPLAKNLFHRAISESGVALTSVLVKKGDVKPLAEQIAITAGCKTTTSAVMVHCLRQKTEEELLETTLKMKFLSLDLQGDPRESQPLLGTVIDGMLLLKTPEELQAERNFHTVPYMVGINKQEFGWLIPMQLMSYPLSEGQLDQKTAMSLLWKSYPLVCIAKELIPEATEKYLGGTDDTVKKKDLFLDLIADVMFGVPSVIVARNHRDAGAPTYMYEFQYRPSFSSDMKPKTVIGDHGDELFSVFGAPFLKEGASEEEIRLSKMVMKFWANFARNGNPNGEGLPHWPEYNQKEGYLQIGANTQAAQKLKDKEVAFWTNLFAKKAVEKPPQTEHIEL

Acetylcholinesterase (Electrophorus electricus), sequence (O42275 24-633 limits assumed): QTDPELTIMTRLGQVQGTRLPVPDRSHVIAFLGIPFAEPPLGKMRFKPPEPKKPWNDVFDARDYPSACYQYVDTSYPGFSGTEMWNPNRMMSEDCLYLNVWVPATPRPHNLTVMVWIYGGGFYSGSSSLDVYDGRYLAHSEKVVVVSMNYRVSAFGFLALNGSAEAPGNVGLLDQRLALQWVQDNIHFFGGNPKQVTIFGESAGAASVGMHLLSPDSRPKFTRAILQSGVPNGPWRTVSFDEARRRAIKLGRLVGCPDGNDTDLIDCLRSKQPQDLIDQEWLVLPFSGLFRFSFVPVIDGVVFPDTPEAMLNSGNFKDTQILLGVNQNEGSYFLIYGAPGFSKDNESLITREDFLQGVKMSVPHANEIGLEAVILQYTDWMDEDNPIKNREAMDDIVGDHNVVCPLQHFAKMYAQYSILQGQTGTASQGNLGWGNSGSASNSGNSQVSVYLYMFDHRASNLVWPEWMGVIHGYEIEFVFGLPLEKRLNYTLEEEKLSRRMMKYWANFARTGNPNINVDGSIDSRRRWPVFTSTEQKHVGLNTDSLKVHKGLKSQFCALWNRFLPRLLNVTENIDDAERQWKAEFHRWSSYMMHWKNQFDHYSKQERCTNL
T1 sequence (P06276 whole entry): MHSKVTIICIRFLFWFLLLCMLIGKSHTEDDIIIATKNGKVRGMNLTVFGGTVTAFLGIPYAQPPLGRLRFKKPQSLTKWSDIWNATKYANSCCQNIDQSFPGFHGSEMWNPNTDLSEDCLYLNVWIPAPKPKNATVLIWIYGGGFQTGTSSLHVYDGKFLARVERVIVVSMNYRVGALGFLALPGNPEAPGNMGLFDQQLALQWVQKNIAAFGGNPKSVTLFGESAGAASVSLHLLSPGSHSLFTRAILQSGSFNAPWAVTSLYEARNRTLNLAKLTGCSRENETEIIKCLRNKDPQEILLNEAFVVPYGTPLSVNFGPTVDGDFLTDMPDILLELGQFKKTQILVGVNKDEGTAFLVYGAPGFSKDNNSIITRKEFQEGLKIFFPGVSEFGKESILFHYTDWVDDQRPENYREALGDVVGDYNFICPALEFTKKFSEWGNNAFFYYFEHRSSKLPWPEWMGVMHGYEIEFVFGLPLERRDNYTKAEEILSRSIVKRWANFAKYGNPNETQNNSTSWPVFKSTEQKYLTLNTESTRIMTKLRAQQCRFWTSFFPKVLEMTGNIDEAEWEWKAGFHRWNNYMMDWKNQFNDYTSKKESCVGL
Acetylcholinesterase (Homo sapiens), sequence (P22303 whole entry): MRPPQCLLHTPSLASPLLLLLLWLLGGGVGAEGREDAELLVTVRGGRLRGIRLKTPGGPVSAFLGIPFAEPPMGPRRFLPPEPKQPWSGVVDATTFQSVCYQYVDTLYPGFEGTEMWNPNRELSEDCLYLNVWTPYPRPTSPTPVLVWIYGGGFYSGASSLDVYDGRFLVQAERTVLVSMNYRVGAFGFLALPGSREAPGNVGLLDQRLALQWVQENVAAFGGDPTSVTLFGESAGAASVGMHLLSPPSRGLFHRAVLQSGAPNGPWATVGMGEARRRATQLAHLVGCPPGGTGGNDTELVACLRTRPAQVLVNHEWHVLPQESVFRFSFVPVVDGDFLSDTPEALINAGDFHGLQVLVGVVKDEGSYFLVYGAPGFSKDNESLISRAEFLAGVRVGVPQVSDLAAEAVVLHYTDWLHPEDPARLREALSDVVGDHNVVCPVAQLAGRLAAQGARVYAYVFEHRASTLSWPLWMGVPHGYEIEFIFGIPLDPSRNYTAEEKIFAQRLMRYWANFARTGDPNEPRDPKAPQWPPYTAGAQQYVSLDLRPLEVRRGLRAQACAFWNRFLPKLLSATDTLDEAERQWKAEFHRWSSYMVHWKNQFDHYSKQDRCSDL

| SMILES | Ratio [1] | inhibition [2] | Activity [5] | IC50 [7] | other results |
| --- | --- | --- | --- | --- | --- |
| CCNC(=O)O[C@H]1CO[C@H]2[C@@H]1OC[C@H]2OC(=O)c1ccccc1O | > 10400 | 16% | 0.075 µM | 0.0096 µM | Activity [3]: 0.42 µM; Activity [4]: 0.32 µM; Activity [6]: 2.26 µM |
| Nc1cccc(C(=O)O[C@@H]2CO[C@H]3[C@@H]2OC[C@@H]3OC(=O)NCc2ccccc2)c1 | > 1170 | 0% | – | 0.086 µM | – |
| CCCCNC(=O)O[C@H]1CO[C@H]2[C@@H]1OC[C@H]2OC(=O)c1ccccc1 | – | – | 2.57 µM | 0.072 µM | Activity [3]: 1.3 µM; Activity [4]: 2.7 µM; Activity [6]: 5.3 µM |
| Nc1ccccc1C(=O)O[C@@H]1CO[C@H]2[C@@H]1OC[C@@H]2OC(=O)NCc1ccccc1 | > 3700 | 0% | – | 0.027 µM | – |
| O=C(NCc1ccccc1)O[C@H]1CO[C@H]2[C@@H]1OC[C@H]2OC(=O)c1cccc([N+](=O)[O-])c1 | > 3120 | 0% | – | 0.032 µM | – |
| O=C(NCc1ccccc1)O[C@H]1CO[C@H]2[C@@H]1OC[C@H]2OC(=O)c1ccccc1O | > 660000 | 47% | 0.01 µM | 0.00015 µM | Stability [8]: Stable; Activity [3]: 0.05 µM; Ratio IC50 [9]: 22800; Stability [10]: Stable; Activity [4]: 0.067 µM; IC50 [11]: 3.42 µM; inhibition [12]: 52%; Stability [13]: Stable; Activity [6]: 0.445 µM; Activity [14]: Not Active |
| O=C(O[C@@H]1CO[C@H]2[C@@H]1OC[C@@H]2OC(=O)N1CCOCC1)c1ccccc1O | > 95 | 12% | – | 1.06 µM | – |
| O=Nc1ccccc1C(=O)O[C@@H]1CO[C@H]2[C@@H]1OC[C@@H]2OC(=O)NCc1ccccc1 | > 2560 | 0% | – | 0.039 µM | – |
| CN(C)C(=O)O[C@H]1CO[C@H]2[C@@H]1OC[C@H]2OC(=O)c1ccccc1O | > 15600 | 0% | – | 0.0064 µM | – |
| CCN(CC)C(=O)O[C@H]1CO[C@H]2[C@@H]1OC[C@H]2OC(=O)c1ccccc1O | > 38 | 0% | – | 2.61 µM | – |
| Nc1ccc(C(=O)O[C@@H]2CO[C@H]3[C@@H]2OC[C@@H]3OC(=O)NCc2ccccc2)cc1 | 336 | 33% | – | 0.297 µM | – |
| O=C(NCc1ccccc1)O[C@H]1CO[C@H]2[C@@H]1OC[C@H]2OC(=O)c1ccc([N+](=O)[O-])cc1 | > 854 | 27% | – | 0.117 µM | – |
| O=C(NCc1ccccc1)O[C@H]1CO[C@H]2[C@@H]1OC[C@H]2OC(=O)c1ccccc1[N+](=O)[O-] | > 5560 | 0% | – | 0.018 µM | – |
| O=C(NCc1ccccc1)O[C@H]1CO[C@H]2[C@@H]1OC[C@H]2OC(=O)c1cccc(O)c1 | > 6250 | 0% | – | 0.016 µM | – |
| O=C(NCc1ccccc1)O[C@H]1CO[C@H]2[C@@H]1OC[C@H]2OC(=O)c1cccnc1 | – | – | 1.9 µM | – | – |
| Cc1ccccc1C(=O)O[C@@H]1CO[C@H]2[C@@H]1OC[C@@H]2OC(=O)NCc1ccccc1 | > 83300 | 26% | 0.248 µM | 0.0012 µM | – |
| O=C(NCc1ccccc1)O[C@H]1CO[C@H]2[C@@H]1OC[C@H]2OC(=O)c1ccc(-c2ccccc2)cc1 | – | – | 0.4 µM | – | – |
| O=C(NCc1ccccc1)O[C@H]1CO[C@H]2[C@@H]1OC[C@H]2OC(=O)c1ccc(O)cc1 | > 309 | 0% | – | 0.323 µM | – |
| O=C(NCc1ccccc1)O[C@H]1CO[C@H]2[C@@H]1OC[C@H]2OC(=O)c1ccccc1 | – | – | – | – | Activity [3]: 1.5 µM; Activity [4]: 2.4 µM; Activity [6]: 6.4 µM |
| O=C(NCc1ccccc1)O[C@H]1CO[C@H]2[C@@H]1OC[C@H]2O | – | – | 18.7 µM | – | – |
